Among the data in the array DNA melting data of Ke et al. (doi:10.1101/2024.01.08.574731) are folding enthalpy and Tm values, retold here.

The nature of data set [1]: folding enthalpy; higher = less favourable; fluorescence melt of hairpins on a sequencing array, two-state fit. The conditions noted are these: sodium 0.088 M. The procedure, abridged:
(§1)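 Library hairpins on a sequenced MiSeq flow cell carried annealed Cy3 and quencher oligos, and their Cy3 fluorescence was imaged in 50 mM Na-HEPES pH 8.0 with 25 mM NaCl, in 2.5 °C steps up to 60 °C. Signals were normalised to Cy3 before quenching and to control constructs. Melting temperature and folding enthalpy were obtained from bootstrapped two-state fits, combined by inverse-variance weighting across four replicates, and the fitted temperatures were then raised by 9.35 °C to match UV melts.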

Data set [2] can be described thus: melting temperature; fluorescence melt of hairpins on a sequencing array, two-state fit, raised by 9.35 °C to match UV melts. The conditions noted are these: sodium 0.088 M. In short, it runs like this: as §1

Take GGCCAACGAAAGTTGCC (((.(((....)))))): the folding enthalpy in data set [1] is -20 kcal/mol. Further, the Tm in data set [2] turned out to be 54.3 °C.

In the case of GATCAGATCCTGATC ((((((...)))))), the folding enthalpy in data set [1] is -37 kcal/mol. Also, the Tm in data set [2] turned out to be 48.2 °C.

Turning to GATTAACGAAAGTTTATC (((.(((....))).))), the folding enthalpy in data set [1] was -22.8 kcal/mol. Also, in data set [2], the Tm came to 34.9 °C.

As for GATCTGAACACAGATC ((((((....)))))), the folding enthalpy in data set [1] is -34.7 kcal/mol. The Tm in data set [2] is 48.4 °C.

Take GCGAACCGAAAGGTACGC (((.(((....))).))): the folding enthalpy in data set [1] was -45.7 kcal/mol. Also, the Tm in data set [2] came to 64.3 °C.

GATCTCTGCTGAGATC ((((((....)))))): the folding enthalpy in data set [1] is -45.9 kcal/mol. The Tm in data set [2] is 53.7 °C.

As for GTGGGGCGAAAGCCTCAC (((.(((....))).))), the folding enthalpy in data set [1] is -30.2 kcal/mol. In addition, the Tm in data set [2] came out at 67.6 °C.

In the case of GCGATTCCTCGC ((((....)))), the folding enthalpy in data set [1] was -22.4 kcal/mol. The Tm in data set [2] was found to be 49.5 °C.

In the case of GACCGCGAAAGCGATGTC ((((((....)))..))), the folding enthalpy in data set [1] is -14.9 kcal/mol. Also, the Tm in data set [2] was determined as 44.3 °C.

On to GATCCAGTGTTGGATC ((((((....)))))), for which, in data set [1], the folding enthalpy is -36.9 kcal/mol. The Tm in data set [2] was determined as 50.8 °C.

As for GATTCTCCGAAAGGAATC (((..(((....)))))), the folding enthalpy in data set [1] was -14.2 kcal/mol. Moreover, the Tm in data set [2] worked out at 28.2 °C.

GCGCTGCGAAAGCACAGC ((..(((....)))..)): the folding enthalpy in data set [1] is -17.6 kcal/mol. Moreover, the Tm in data set [2] stood at 49.9 °C.

GTATCTGGAAACAGATGC (.(((((....))))).): the folding enthalpy in data set [1] was -21.2 kcal/mol. Besides, in data set [2], the Tm amounted to 46.9 °C.

Consider GCATCCGGAAACGGGTGC (((.(((....))).))), for which the folding enthalpy in data set [1] was -39.5 kcal/mol. The Tm in data set [2] was determined as 62.7 °C.

In the case of GATCGTTGTCACGATC ((((((....)))))), the folding enthalpy in data set [1] was -40.9 kcal/mol. Moreover, the Tm in data set [2] stood at 54.9 °C.

On to GCGCCTCGAAAGAGCGC (((.(((....)))))), for which the folding enthalpy in data set [1] is -35.9 kcal/mol. In addition, the Tm in data set [2] came to 67.4 °C.

Regarding GATACGGGAAACCGCATC (((.(((....))).))), in data set [1], the folding enthalpy was -24.8 kcal/mol. Further, the Tm in data set [2] was 41.4 °C.

On to GCTTTCGAAAGAAACAGC ((((((....)))..))), for which, in data set [1], the folding enthalpy is -16.3 kcal/mol. In data set [2], the Tm amounted to 32.8 °C.

On to GAGCCCGAAAGGGACTC ((((((....))).))), for which the folding enthalpy in data set [1] was -22.9 kcal/mol. The Tm in data set [2] came to 54.8 °C.

For GGTCGGGGAAACTCGACC (((((.(....).))))), the folding enthalpy in data set [1] was -42.8 kcal/mol. The Tm in data set [2] was 58 °C.

In the case of GTCAGGTCGAAAGACGAC (((..(((....)))))), the folding enthalpy in data set [1] was -16.8 kcal/mol. In addition, the Tm in data set [2] worked out at 43.1 °C.

For the sequence CGAAACGGAAACGTTCG (((.(((....)))))), the folding enthalpy in data set [1] was -25.9 kcal/mol. Further, the Tm in data set [2] is 45 °C.

On to GGGGTCGAAAGACGTCCC ((((((....)))..))), for which the folding enthalpy in data set [1] is -18.5 kcal/mol. Moreover, in data set [2], the Tm stood at 42.4 °C.

In the case of GGAGTCCCGAAAGGGTCC (((..(((....)))))), the folding enthalpy in data set [1] was -12.4 kcal/mol. Further, in data set [2], the Tm turned out to be 34 °C.

Take GGCACCGGAAACAGTGCC (((((.(....).))))): in data set [1], the folding enthalpy is -30.9 kcal/mol. In addition, the Tm in data set [2] was 53.9 °C.

As to GCCGCAGCGAAAGCTGGC (((..(((....)))))), the folding enthalpy in data set [1] was -9.6 kcal/mol. The Tm in data set [2] turned out to be 56.7 °C.

With GAGGCAGGAAACTGCTTC ((.((((....)))).)), in data set [1], the folding enthalpy was -18 kcal/mol. Also, the Tm in data set [2] came out at 47.7 °C.

For GTTTTGCGAAAGCACAAC (((.(((....))).))), the folding enthalpy in data set [1] was -28.1 kcal/mol. Also, the Tm in data set [2] was 44.2 °C.

Regarding GTGTTCGAAAGAAGCAC ((((((....))).))), in data set [1], the folding enthalpy was -21.8 kcal/mol. For the same sequence, the Tm in data set [2] was 37.4 °C.

Turning to GCTACGCGAAAGCCTCGC ((.(.((....)).).)), the folding enthalpy in data set [1] is -7.35 kcal/mol. In data set [2], the Tm was determined as 18.1 °C.

Turning to GATCACTCTAGTGATC ((((((....)))))), the folding enthalpy in data set [1] was -40.4 kcal/mol. In addition, in data set [2], the Tm turned out to be 59.9 °C.

GAGACTGGAAACAGTCTC (((((((....))))))): in data set [1], the folding enthalpy was -40.3 kcal/mol. For the same sequence, the Tm in data set [2] came out at 64.8 °C.

For GCACTTACGAAAGTATGC (((..(((....)))))), the folding enthalpy in data set [1] was -18.1 kcal/mol. The Tm in data set [2] was found to be 30.3 °C.

For the sequence GCTTTCCCGAAAGGGAGC (((..(((....)))))), the folding enthalpy in data set [1] was -10.2 kcal/mol. In addition, in data set [2], the Tm turned out to be 34.3 °C.

Regarding GCTTCACGAAAGTGAGC (((.(((....)))))), the folding enthalpy in data set [1] was -17.8 kcal/mol. In data set [2], the Tm came out at 51 °C.

GATCAGATCGCTGATC ((((((....)))))): in data set [1], the folding enthalpy was -28.2 kcal/mol. Also, the Tm in data set [2] was 48.9 °C.

As to GGGTTCGAAAGAACCCCC ((((((....)))..))), the folding enthalpy in data set [1] was -9.24 kcal/mol. Also, the Tm in data set [2] was 68.2 °C.
